CR mimetic SO = reduction of superoxide in aged yeast, primary screen, HTS; S. cerevisiae aged cells, superoxide DHE fluorescence; active compounds read low; superoxide response (% of plate mean), % at 10 µM; actives 0.18% (n = 330,000);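 active = superoxide response under a set limit, about three screen SD below normal, cut at about 65% in these data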;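 also: yeast aged for seven days with compound at 30 °C before DHE staining; 100% = average MFI of all compound-treated wells on the plate with controls excluded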
ASAP1 GAP inh = inhibitors of human ASAP1 ArfGAP activity, primary screen, biochemical, fluorescence polarization; actives 0.19% (n = 360,000); inhibition, % at 16.5 µM; ASAP1-stimulated ARF1 GTP hydrolysis, GDP FP detection; Arf-GAP with SH3 domain, ANK repeat and PH domain-containing protein 1 (Homo sapiens), …; in the data active = inhibition above about 25%;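 also: 0% = vehicle with enzyme and substrate and 100% = no enzyme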
ARFGAP1 inhibitor = inhibitors of rat ARFGAP1 GAP activity, primary screen, biochemical, fluorescence polarization, GDP tracer | ADP-ribosylation factor GTPase-activating protein 1 (Rattus norvegicus), Q62848 | Arfgap1-stimulated ARF1 GTP hydrolysis, GDP FP detection | inhibition, % at 16.5 µM | actives 0.26% (n = 360,000);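 active = inhibition above a per-plate limit, mean inhibition of low control wells plus 3 SD, cut at about 25% in these data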;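 also: 0% = DMSO wells with enzyme and 100% = wells lacking Arfgap1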
Target sequence (Q62848 1-136 limits assumed): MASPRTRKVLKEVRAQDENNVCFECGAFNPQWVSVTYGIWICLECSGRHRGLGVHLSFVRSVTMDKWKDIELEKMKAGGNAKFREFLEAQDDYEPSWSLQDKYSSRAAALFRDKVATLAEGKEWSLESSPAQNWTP
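Assay system: purified rat His6-Arfgap1 residues 1-136 (GAP domain); Reagent: human Δ17 ARF1 bound to GTP; Dosing: 16.5 µM single point, 1.26% DMSO; Times: GTP hydrolysis reaction 2 h at 25 °C; Signal: FP, GDP Alexa 633 tracer displaced from anti-GDP antibody, 620/688 nm; Measure: % inhibition from polarization.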
proCasp7 act = procaspase-7 activators, primary screen, counter-screen for procaspase-3 activator project, biochemical, absorbance, HTS, human | actives 0.093% (n = 330,000) | recombinant procaspase-7, Ac-DEVD-pNA absorbance 405 nm; D23A/D198A/D206A triple mutant, cannot self-cleave; scale: DMSO 0, 5 µM enzyme 100 | activation, % at 8.5 µM | Caspase-7 (Homo sapiens), P55210;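 active = percent activation above the screen-wide mean plus 3 SD, cut at about 25% in these data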
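Assay system: Uncleavable procaspase-7 mutant enzyme; Input: 2 µM procaspase-7 mutant as dispensed; Also added: DEVD-pNA substrate; Medium: Zinc-free HEPES pH 7.4 with 300 mM NaCl, 0.01% Triton X-100; Timing: 1 h compound preincubation, 2 h substrate cleavage, 25 °C; Measured by: Epi-absorbance of released pNA at 405 nm, two timepoints.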
LANA-H2A inh = blockers of LANA interaction with H2A/H2B – biochemical, FP readout, HTS, primary screen | Protein LANA1 (Human herpesvirus 8 type P (isolate GK18)), Q9QR71 | cell-free LANA-H2A/H2B peptide, fluorescence polarization | inhibition, % (no concentration beside the values) | actives 0.6% (n = 320,000) | AID 2629, 2010; in the data active = inhibition mostly above about 10%, no sharp cut-off; inactive = mostly below about 6.7%
procasp3 activ = activators of human procaspase-3 D3A mutant, primary screen, biochemical, absorbance, PC-3 D3A mutant, single concentration | Caspase-3 (Homo sapiens), P42574 | recombinant procaspase-3 D3A, Ac-DEVD-pNA absorbance 405 nm | activation, % at 8.5 µM | actives 0.11% (n = 330,000) | AID 463141, 2010;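 active = activation above the mean of all tested compounds plus 3 SD, cut at about 21% in these data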;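 also: 0% = DMSO alone and 100% = DMSO wells spiked with extra 5 µM PC-3 D3A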
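Assay system: Procaspase-3 D3A mutant, all three cleavage aspartates alanine. Buffer or medium: Zinc-free HEPES saline buffer with Triton X-100. Times: 1 h compound preincubation, 2 h substrate hydrolysis at 25 °C. Measured by: 405 nm absorbance of p-nitroaniline, reads at 0 and 120 min. Read-out basis: percent activation relative to control range. Replicates: singlicate.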
ARFGAP1 confirm = ARFGAP1 inhibitor hit confirmation, biochemical, fluorescence polarization, triplicate | shares compounds with ARFGAP1 inhibitor | ARFGAP1-stimulated ARF1 GTP hydrolysis, GDP tracer FP | inhibition, % at 16.5 µM | actives 30% (n = 890) | AID 651608, 2012;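 active = average inhibition over triplicates above the hit cutoff set in the earlier primary screen, cut at about 25% in these data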;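 also: 0% = Arfgap1 plus ARF1-GTP with DMSO and 100% = wells lacking Arfgap1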
Target sequence (Q62848 whole entry, looked up): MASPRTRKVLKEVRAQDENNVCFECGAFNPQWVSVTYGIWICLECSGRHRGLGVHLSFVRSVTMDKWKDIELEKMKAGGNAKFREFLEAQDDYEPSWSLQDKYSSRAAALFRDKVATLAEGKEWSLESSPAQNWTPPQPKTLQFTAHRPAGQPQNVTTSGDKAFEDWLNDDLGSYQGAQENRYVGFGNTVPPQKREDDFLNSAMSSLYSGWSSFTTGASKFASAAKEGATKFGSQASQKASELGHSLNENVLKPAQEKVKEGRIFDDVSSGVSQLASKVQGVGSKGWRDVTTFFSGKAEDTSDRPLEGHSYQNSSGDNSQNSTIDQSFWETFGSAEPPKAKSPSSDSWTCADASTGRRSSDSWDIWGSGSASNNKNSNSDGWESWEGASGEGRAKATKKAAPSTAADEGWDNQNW
* hit, by the source's call; x = no result shown; + = active, no number. Sampled rows, rich in hits. Any-hit rate of the full collection: about 1.2%.

SMILES	CR mimetic SO	ASAP1 GAP inh	ARFGAP1 inhibitor	proCasp7 act	LANA-H2A inh	procasp3 activ	ARFGAP1 confirm
O=C(NCc1cccs1)c1cc2c(s1)-c1ccccc1OC2	79.6	4.3	47.0*	9.4	-8.9	-116.9	46.6*
Cn1c(=O)cc(SCC(=O)NCCCN2CCN(c3ccc(F)cc3)CC2)c2ccccc21	100.6	0.7	37.6*	-11.0	0.6	-3.5	7.8
COC(=O)[C@]12C[C@H](CC(=O)N3CCSCC3)C(=O)N(CCC3=CCCCC3)C1=C[C@H](C(C)(C)C)O[C@@H]2C	x	-3.4	-8.7	x	x	x	x
CCn1nc(C(=O)OCC(=O)c2c[nH]c3ccccc23)c2ccccc2c1=O	104.2	15.3	-2.0	4.3	9.4	-8.4	x
COc1ccc(NC(=O)CN(c2ccc(C)cc2)S(=O)(=O)c2c(C)nn(C)c2C)cc1	101.2	-4.0	3.1	7.5	-0.6	-0.1	x
COc1cccc(-c2nc(CS(=O)(=O)CC(=O)Nc3cccc(C(C)=O)c3)c(C)o2)c1	96.8	-4.4	3.8	-5.4	-4.1	-0.8	x
C=C(C)COc1ccc(-c2[nH]ncc2-c2ccc(OC)cc2)c(O)c1	116.8	-3.2	26.1*	3.2	-3.2	1.3	7.4
COc1ccc(CCN2CCC(CN3C(=S)NC[C@@H]3Cc3ccccc3)CC2)cc1OC	x	-4.5	9.6	x	x	x	x
CCCCNC(=O)N1CCCC(C(=O)c2cc(C)c(OC)c(C)c2)C1 (stereo not drawn)	105.3	6.7	-1.9	-2.2	-4.2	-5.5	x
COc1cc(NC(=O)COc2ccc([N+](=O)[O-])cc2)ccc1NC(=O)c1ccco1	x	12.4	58.1*	x	x	x	74.9*
Cc1ccccc1C(=O)N1CCN(c2ncccn2)CC1	99.3	-9.4	69.6*	-4.4	6.7	2.1	1.7
CC1(C(=O)Nc2ccc3c(c2)OCCO3)CN(S(C)(=O)=O)CC(=O)N1C1CCCCCC1 (stereo not drawn)	x	-14.5	-0.6	x	x	x	x
CCCOc1ccc(C(=O)N/N=C/c2c[nH]c3ccc(Br)cc23)cc1	102.8	11.1	24.7*	-9.1	-1.5	1.1	14.2
COC(=O)c1cc2c(c3c4cc(OC)ccc4n(S(=O)(=O)c4ccc(OC)cc4)c13)C(=O)N(Cc1ccco1)C2	x	7.7	2.6	x	x	x	x
O=C(Cc1c[nH]c2ccccc12)Nc1ccc(Nc2cccnc2)c(-c2ccc(OC(F)(F)F)cc2)c1	x	4.2	26.5*	x	x	x	9.7
COc1ccc(NC(=O)Cn2nnc(C(=O)Nc3ccc(F)c(Cl)c3)c2N)cc1	89.8	10.9	27.3*	2.7	6.1	0.0	35.9*
Cc1ccc2cc(C)c3nnc(SCC(=O)Nc4nc5c(s4)CCCC5)n3c2c1C	85.7	-11.1	27.4*	2.4	1.2	-3.0	-6.6
Cc1ccc(CNC(=O)Cn2c(=O)c3sccc3n(Cc3ccc([N+](=O)[O-])cc3)c2=O)cc1	103.6	22.4	36.3*	11.0	3.3	0.9	55.4*
Cc1c(-c2ccccc2)oc2c(C(=O)N3CCN(c4ccccc4F)CC3)cccc2c1=O	115.9	-2.6	-6.1	4.4	1.4	6.0	x
COc1cc(C(=O)O/N=C2\CCCc3c2ccc(OC)c3[N+](=O)[O-])cc(OC)c1OC	116.4	11.4	25.1*	-8.8	-5.0	-2.4	-7.1
COc1cc(-c2nnc(NC(=O)c3ccc(S(=O)(=O)N4CCOCC4)cc3)o2)cc(OC)c1OC	94.0	1.5	-2.4	-7.1	-2.6	3.9	x
CC(C)C[C@H]1CN(CCCC[C@H]2CNC(=O)C(=O)N2CC2CCCCC2)C(=O)C(=O)N1CCc1ccccc1	x	-13.7	30.1*	x	x	x	3.3
Oc1ccc(Cl)cc1-c1cc(-c2ccccc2Cl)[nH]n1	109.8	9.9	2.5	-0.8	-3.1	4.0	x
O=C(Nc1ccc(F)c(Cl)c1)c1ccc2sc([C@H]3C[C@H](O)[C@@H](CO)O3)nc2c1	x	13.1	24.8*	x	x	x	4.5
c1ccc(-c2cc3c(ccc4nonc43)nn2)cc1	107.4	-3.2	1.6	-3.6	-2.0	2.6	x
SMILES	CR mimetic SO	ASAP1 GAP inh	ARFGAP1 inhibitor	proCasp7 act	LANA-H2A inh	procasp3 activ	ARFGAP1 confirm
CCCCNc1nc2ccccc2n1CC(=O)N1CCc2ccccc2C1	97.6	5.7	47.3*	19.2	1.3	-0.8	4.2
COC(=O)CC#C[C@H](C)[C@@H](NS(=O)(=O)c1ccc([N+](=O)[O-])cc1)C(C)(C)C	x	9.7	4.3	x	x	x	x
CC(=O)N1N=C(c2ccccc2)CC1c1cccs1 (stereo not drawn)	95.7	-5.0	0.5	x	-1.0	x	x
COc1cccc(-c2nnc3sc(-c4ccccn4)nn23)c1	118.8	23.5	41.1*	-7.1	2.8	-3.2	45.2*
CC(=O)Nc1cccc(-c2cc(NC=O)c3ncc(-c4ccc(C(C)=O)cc4)n3c2)c1	x	19.5	25.0*	x	x	x	19.3
COc1ccc(-c2nnc(NC(=O)c3ccc(S(=O)(=O)N4CCCc5ccccc54)cc3)o2)cc1	101.6	x	x	12.4	2.8	9.8	x
CC[C@@]1(O)C(=O)OCc2c1cc1n(c2=O)Cc2cc3c(CN(C)C)c(O)ccc3nc2-1	121.7	24.3	24.9*	-36.8	68.2*	-33.8	7.6
CC1(c2nnc(Cc3ccccc3)o2)CC(c2ccncc2)=NO1 (stereo not drawn)	x	1.2	42.7*	-2.2	-0.6	6.8	2.2
O=C(CCCNC(=O)/C(=C/c1ccccc1F)NC(=O)c1ccccc1)OCc1ccccc1	112.5	-4.6	26.8*	1.2	-0.8	7.1	3.6
C/C(=N\NC(=S)NCc1ccccc1)c1cccs1	86.1	-16.9	30.2*	1.3	-1.4	0.1	1.5
COc1ccc(Cl)cc1NC(=O)c1nnn(CC(=O)Nc2ccc3c(c2)OCO3)c1N	103.4	17.5	94.5*	1.0	0.4	-2.3	132.5*
CC1(C)Cc2ccccc2-c2nnc(SCC(=O)N3CCc4ccccc43)n21	110.9	21.9	26.8*	14.8	0.2	3.9	23.7
